Experimental data taken from ChEMBL document CHEMBL1129260, “Evaluation of the stability and animal biodistribution of gadolinium (III) benzylamine-derivatized diethylenetriaminepentaacetic acid” (J Med Chem, 1996).

Experiments:
Conditions in all cases: in vivo
Rattus norvegicus [1] = organism: Rattus norvegicus; assay: Biodistribution of Gd-LDTA (conjugated with galactose BSA) protein using [111In]- in mature female Sprague-Dawley rat kidney after injecting for 96 hour.; format: ADME, organism-based
Rattus norvegicus [2] = organism: Rattus norvegicus; assay: Biodistribution of Gd-LDTA (conjugated with mannose BSA) protein using [111In]- in mature female Sprague-Dawley rat bone marrow after injecting for 1 hour.; format: ADME, organism-based
Rattus norvegicus [3] = organism: Rattus norvegicus; assay: Biodistribution of In-LDTA (conjugated with galactose BSA)protein using [111In]- in mature female Sprague-Dawley rat colon after injecting for 4 hour.; format: ADME, organism-based
Procedure, shortened: (§1)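 SCN-LDTPA was coupled (pH 9 bicine, 24 h, RT) to BSA, mannosylated BSA or galactosylated BSA and FPLC-purified. The conjugate (400 μg) was labeled with 340 μCi 111In acetate at pH 5.5 for 45 min and gel-filtered. Mature female Sprague-Dawley rats received 19 μg of conjugate; four rats per time point. Blood, liver, bone, kidney and colon were taken and reported as %ID/organ.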

Rattus norvegicus [4] = organism: Rattus norvegicus; assay: Biodistribution of In-LDTA (conjugated with galactose BSA)protein using [111In]- in mature female Sprague-Dawley rat liver after injecting for 24 hour.; format: ADME, organism-based; procedure, shortened: as §1
Rattus norvegicus [5] = organism: Rattus norvegicus; assay: Biodistribution of Gd-LDTA (conjugated with mannose BSA) protein using [111In]- in mature female Sprague-Dawley rat colon after injecting for 24 hour.; format: ADME, organism-based
Procedure, shortened: (§2)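 Conjugate of SCN-LDTPA with BSA, mannosylated BSA or galactosylated BSA (10 equiv chelate, pH 9 bicine, RT 24 h; FPLC-purified) was labelled with 340 μCi 111In acetate at pH 5.5 for 45 min. It was then gel-filtered (Biospin-6) and checked for purity by FPLC. Mature female Sprague-Dawley rats received 19 μg of conjugate. Four rats per time point (1, 4, 24, 48 h) were killed; blood, liver, bone, kidney and colon were taken and %ID/organ was calculated.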

Rattus norvegicus [6] = organism: Rattus norvegicus; assay: Biodistribution of In-LDTA (conjugated with mannoseBSA) protein using [111In]- in mature female Sprague-Dawley rat bone after injecting for 1 hour.; format: ADME, organism-based, Bone element; procedure, shortened: as §1
Rattus norvegicus [7] = organism: Rattus norvegicus; assay: Biodistribution of Gd-LDTA (conjugated with mannose BSA) protein using [111In]- in mature female Sprague-Dawley rat kidney after injecting for 4 hour.; format: ADME, organism-based
Rattus norvegicus [8] = organism: Rattus norvegicus; assay: Biodistribution of In-LDTA (conjugated with mannoseBSA) protein using [111In]- in mature female Sprague-Dawley rat colon after injecting for 24 hour.; format: ADME, organism-based; procedure, shortened: as §1
Rattus norvegicus [9] = organism: Rattus norvegicus; assay: Biodistribution of Gd-LDTA (conjugated with mannose BSA) protein using [111In]- in mature female Sprague-Dawley rat liver after injecting for 96 hour.; format: ADME, organism-based
Rattus norvegicus [10] = organism: Rattus norvegicus; assay: Biodistribution of Gd-LDTA (conjugated with galactose BSA) protein using [153Gd]- in mature female Sprague-Dawley rat blood after injecting for 48 hour.
Rattus norvegicus [11] = organism: Rattus norvegicus; assay: Biodistribution of Gd-LDTA (conjugated with mannose BSA) protein using [111In]- in mature female Sprague-Dawley rat colon after injecting for 48 hour.; format: ADME, organism-based
Rattus norvegicus [12] = organism: Rattus norvegicus; assay: Biodistribution of In-LDTA (conjugated with mannoseBSA)protein using [111In]- in mature female Sprague-Dawley rat blood after injecting for 1 hour.; format: ADME, organism-based; procedure, shortened: as §1
Rattus norvegicus [13] = organism: Rattus norvegicus; assay: Biodistribution of In-LDTA (conjugated with BSA) protein using [111In]- in mature female Sprague-Dawley rat blood after injecting for 48 hour.; format: ADME, organism-based; procedure, shortened: as §1
Rattus norvegicus [14] = organism: Rattus norvegicus; assay: Biodistribution of Gd-DTA (conjugated with BSA)protein using [111In]- in mature female Sprague-Dawley rat liver after injecting for 1 hour.; format: ADME, organism-based; procedure, shortened: as §2
Rattus norvegicus [15] = organism: Rattus norvegicus; assay: Biodistribution of In-LDTA (conjugated with mannoseBSA) protein using [111In]- in mature female Sprague-Dawley rat liver after injecting for 24 hour.; format: ADME, organism-based; procedure, shortened: as §1
Rattus norvegicus [16] = organism: Rattus norvegicus; assay: Biodistribution of Gd-DTA (conjugated with BSA)protein using [111In]- in mature female Sprague-Dawley rat liver after injecting for 24 hour.; format: ADME, organism-based; procedure, shortened: as §2
Rattus norvegicus [17] = organism: Rattus norvegicus; assay: Biodistribution of Gd-LDTA (conjugated with mannose BSA) protein using [111In]- in mature female Sprague-Dawley rat kidney after injecting for 96 hour.; format: ADME, organism-based
Rattus norvegicus [18] = organism: Rattus norvegicus; assay: Biodistribution of Gd-DTA (conjugated with BSA)protein using [111In]- in mature female Sprague-Dawley rat kidney after injecting for 96 hour.; format: ADME, organism-based
Rattus norvegicus [19] = organism: Rattus norvegicus; assay: Biodistribution of Gd-DTA (conjugated with BSA)protein using [153Gd]- in mature female Sprague-Dawley rat bone marrow after injecting for 24 hour.
Rattus norvegicus [20] = organism: Rattus norvegicus; assay: Biodistribution of In-LDTA (conjugated with mannoseBSA)protein using [111In]- in mature female Sprague-Dawley rat blood after injecting for 24 hour.; format: ADME, organism-based; procedure, shortened: as §1
Rattus norvegicus [21] = organism: Rattus norvegicus; assay: Biodistribution of Gd-DTA (conjugated with BSA)protein using [111In]- in mature female Sprague-Dawley rat blood after injecting for 48 hour.; format: ADME, organism-based; procedure, shortened: as §2
Rattus norvegicus [22] = organism: Rattus norvegicus; assay: Biodistribution of Gd-DTA (conjugated with BSA)protein using [153Gd]- in mature female Sprague-Dawley rat bone after injecting for 96 hour.
Rattus norvegicus [23] = organism: Rattus norvegicus; assay: Biodistribution of In-LDTA (conjugated with BSA) protein using [111In]- in mature female Sprague-Dawley rat blood after injecting for 4 hour.; format: ADME, organism-based; procedure, shortened: as §1
Rattus norvegicus [24] = organism: Rattus norvegicus; assay: Biodistribution of Gd-LDTA (conjugated with galactose BSA) protein using [111In]- in mature female Sprague-Dawley rat colon after injecting for 48 hour.; format: ADME, organism-based; procedure, shortened: as §2
Rattus norvegicus [25] = organism: Rattus norvegicus; assay: Biodistribution of In-LDTA (conjugated with mannoseBSA) protein using [111In]- in mature female Sprague-Dawley rat kidney after injecting for 1 hour.; format: ADME, organism-based; procedure, shortened: as §1
Rattus norvegicus [26] = organism: Rattus norvegicus; assay: Biodistribution of Gd-LDTA (conjugated with galactose BSA) protein using [111In]- in mature female Sprague-Dawley rat bone marrow after injecting for 48 hour.; format: ADME, organism-based
Rattus norvegicus [27] = organism: Rattus norvegicus; assay: Biodistribution of Gd-DTA (conjugated with BSA)protein using [111In]- in mature female Sprague-Dawley rat bone marrow after injecting for 1 hour.; format: ADME, organism-based
Rattus norvegicus [28] = organism: Rattus norvegicus; assay: Biodistribution of Gd-LDTA (conjugated with mannose BSA) protein using [111In]- in mature female Sprague-Dawley rat blood after injecting for 24 hour.; format: ADME, organism-based; procedure, shortened: as §2
Rattus norvegicus [29] = organism: Rattus norvegicus; assay: Biodistribution of Gd-DTA (conjugated with BSA)protein using [111In]- in mature female Sprague-Dawley rat colon after injecting for 1 hour.; format: ADME, organism-based; procedure, shortened: as §2
Rattus norvegicus [30] = organism: Rattus norvegicus; assay: Biodistribution of In-LDTA (conjugated with galactose BSA)protein using [111In]- in mature female Sprague-Dawley rat bone after injecting for 48 hour.; format: ADME, organism-based, Bone element; procedure, shortened: as §1
Rattus norvegicus [31] = organism: Rattus norvegicus; assay: Biodistribution of In-LDTA (conjugated with BSA)protein using [111In]- in mature female Sprague-Dawley rat colon after injecting for 48 hr.; format: ADME, organism-based; procedure, shortened: as §1
Rattus norvegicus [32] = organism: Rattus norvegicus; assay: Biodistribution of Gd-DTA (conjugated with BSA)protein using [153Gd]- in mature female Sprague-Dawley rat bone after injecting for 48 hour.
Rattus norvegicus [33] = organism: Rattus norvegicus; assay: Biodistribution of Gd-DTA (conjugated with BSA)protein using [153Gd]- in mature female Sprague-Dawley rat bone marrow after injecting for 48 hour.
Rattus norvegicus [34] = organism: Rattus norvegicus; assay: Biodistribution of Gd-LDTA (conjugated with galactose BSA) protein using [111In]- in mature female Sprague-Dawley rat kidney after injecting for 24 hour.; format: ADME, organism-based; procedure, shortened: as §2
Rattus norvegicus [35] = organism: Rattus norvegicus; assay: Biodistribution of In-LDTA (conjugated with mannoseBSA) protein using [111In]- in mature female Sprague-Dawley rat kidney after injecting for 4 hour.; format: ADME, organism-based; procedure, shortened: as §1

ID/organ (Rattus norvegicus [1]): 0.193%
ID/organ (Rattus norvegicus [2]): 2.61%
ID/organ (Rattus norvegicus [3]): 4.8%
ID/organ (Rattus norvegicus [4]): 65.4%
ID/organ (Rattus norvegicus [5]): 0.403%
ID/organ (Rattus norvegicus [6]): 10.5%
ID/organ (Rattus norvegicus [7]): 0.542%
ID/organ (Rattus norvegicus [8]): 0.732%
ID/organ (Rattus norvegicus [9]): 24.4%
ID/organ (Rattus norvegicus [10]): 0.037%
ID/organ (Rattus norvegicus [11]): 0.21%
ID/organ (Rattus norvegicus [12]): 0.255%
ID/organ (Rattus norvegicus [13]): 3.33%
ID/organ (Rattus norvegicus [14]): 14.2%
ID/organ (Rattus norvegicus [15]): 75.2%
ID/organ (Rattus norvegicus [16]): 20%
ID/organ (Rattus norvegicus [17]): 0.405%
ID/organ (Rattus norvegicus [18]): 2.73%
ID/organ (Rattus norvegicus [19]): 3.07%
ID/organ (Rattus norvegicus [20]): 0.129%
ID/organ (Rattus norvegicus [21]): 3.37%
ID/organ (Rattus norvegicus [22]): 44.6%
ID/organ (Rattus norvegicus [23]): 53.8%
ID/organ (Rattus norvegicus [24]): 35.3%
ID/organ (Rattus norvegicus [25]): 0.144%
ID/organ (Rattus norvegicus [26]): 0.061%
ID/organ (Rattus norvegicus [27]): 1.19%
ID/organ (Rattus norvegicus [28]): 0.063%
ID/organ (Rattus norvegicus [29]): 0.952%
ID/organ (Rattus norvegicus [30]): 0.29%
ID/organ (Rattus norvegicus [31]): 5.52%
ID/organ (Rattus norvegicus [32]): 35.9%
ID/organ (Rattus norvegicus [33]): 2.46%
ID/organ (Rattus norvegicus [34]): 0.14%
ID/organ (Rattus norvegicus [35]): 0.244%
Compound: Nc1ccc(CC(C(=O)O)N(CCN(CC(=O)O)CC(=O)O)CCN(CC(=O)O)CC(=O)O)cc1 (stereo not given)
